ChEMBL document CHEMBL3044819, “Structure-activity relationship in the interaction of substituted perinaphthenones with Mycosphaerella fijiensis” (J Agric Food Chem, 2009)
Calls of active or inactive are those of the source. The rule behind the calls is not given here.

test system: Pseudocercospora fijiensis; assay: Antifungal activity against Pseudocercospora fijiensis assessed as inhibition of mycelial growth under 12 hr photoperiod measured after 8 days; type: functional, organism-based
Procedure, shortened: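 Microtiter well assay; inoculum adjusted to 2 × 10⁵ mycelial fragments/mL. Plates kept in an incubation chamber 1 m from white fluorescent tubes on a 12 h photoperiod. Mycelial growth was measured after 8 days, which is the logarithmic growth phase. IC₅₀ values were calculated from growth inhibition, with statistical analysis per Lazzaro et al. Benomyl and propiconazole were tested as reference fungicides.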

SMILES	growth inhibition (GI)
COc1ccc2cccc3c2c1C=CC3=O	inactive
COC1=Cc2cccc3cccc(c23)C1=O	inactive
O=C1C([N+](=O)[O-])=Cc2cccc3cccc1c23	Active
O=C1C(Br)=Cc2cccc3cccc1c23	Active
O=C1C(Cl)=Cc2cccc3cccc1c23	Active
O=C1C=C(O)c2cccc3cccc1c23	inactive
O=C1C=Cc2cccc3cccc1c23	Active
COc1ccc2c3c(cccc13)C(=O)C=C2	inactive
O=C1C=Cc2c(O)ccc3cccc1c23	inactive
COc1ccc2cccc3c2c1C=C([N+](=O)[O-])C3=O	Active
O=C1C(O)=Cc2cccc3cccc1c23	inactive
O=C1C=Cc2ccc(O)c3cccc1c23	inactive
COC1=CC(=O)c2cccc3cccc1c23	inactive
